{"source": "ChEMBL document CHEMBL3877293", "about": "“Synthesis and Antineoplastic Evaluation of Novel Unsymmetrical 1,3,4-Oxadiazoles” (J Med Chem, 2016)", "key": {"[1]": {"assay": "Antiproliferative activity against human MCF7 cells after 72 hrs by XTT assay", "assay_type": "functional, cell-based", "settings": "MCF7, 72 h", "procedure,_shortened": "(§1)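 Cells plated at 1500–2000 per well by doubling time, treated after 24 h with a concentration series in six triplicate wells, and incubated 72 h without a medium change. XTT reagent was then added for 4 h at 37 °C and absorbance read at 490 nm. IC50 is the concentration halving absorbance versus untreated cells. Experiments run in triplicate.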"}, "[2]": {"assay": "Antiproliferative activity against human PC3 cells after 72 hrs by XTT assay", "assay_type": "functional, cell-based", "settings": "PC-3, 72 h", "procedure,_shortened": "as §1"}, "[3]": {"assay": "Antiproliferative activity against human MRC5 cells after 72 hrs by XTT assay", "assay_type": "cell-based", "settings": "MRC5, 72 h", "procedure,_shortened": "as §1"}, "[4]": {"assay": "Cytotoxicity against human HeLa cells assessed as inhibition of colony formation at 0.03 uM after 2 weeks by crystal violet staining based assay relative to control", "assay_type": "functional", "settings": "336 h", "procedure,_shortened": "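HeLa seeded at 100-200 cells/well in six-well plates and treated with 0.3 or 0.03 μM compound (DMSO control). Medium with compound changed every 3 days for about two weeks, until control colonies were visible. Colonies fixed and stained with 6.0% glutaraldehyde/0.5% crystal violet for 30 min, then counted against control. Done in triplicate.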"}, "[5]": {"assay": "Cell cycle arrest in human HeLa cells assessed as G1 phase accumulation at 1 uM after 8 hrs by propidium iodide staining based flow cytometry (reference value: 62.7%)", "assay_type": "functional"}, "[6]": {"assay": "Cell cycle arrest in human HeLa cells assessed as G2/M phase accumulation at 1 uM after 8 hrs by propidium iodide staining based flow cytometry (reference value: 18.1%)", "assay_type": "functional"}, "[7]": {"assay": "Cell cycle arrest in human MCF7 cells assessed as G2/M phase accumulation at 1 uM after 144 hrs by propidium iodide staining based flow cytometry (reference value: 16.3%)", "assay_type": "functional"}, "[8]": {"assay": "Cell cycle arrest in human NCI-H1299 cells assessed as S phase accumulation at 1 uM after 24 hrs by propidium iodide staining based flow cytometry (reference value: 16.4 +/- 1.76%)", "assay_type": "functional"}, "[9]": {"assay": "Cell cycle arrest in human NCI-H1299 cells assessed as S phase accumulation at 1 uM after 48 hrs by propidium iodide staining based flow cytometry (reference value: 7.2%)", "assay_type": "functional"}, "[10]": {"assay": "Cell cycle arrest in human SH-SY5Y cells assessed as G2/M phase accumulation at 1 uM after 24 hrs by propidium iodide staining based flow cytometry (reference value: 26.2 +/- 1.27%)", "assay_type": "functional"}, "[11]": {"assay": "Cell cycle arrest in human SK-N-AS cells assessed as subG1 phase accumulation at 1 uM after 24 hrs by propidium iodide staining based flow cytometry relative to DMSO control", "assay_type": "functional"}, "[12]": {"assay": "Cell cycle arrest in human SK-N-AS cells assessed as G2/M phase accumulation at 1 uM after 24 hrs by propidium iodide staining based flow cytometry (reference value: 25.2 +/- 1.32%)", "assay_type": "functional"}, "[13]": {"assay": "Cell cycle arrest in human A549 cells assessed as G2/M phase accumulation at 1 uM after 24 hrs by propidium iodide staining based flow cytometry (reference value: 27 +/- 1.32%)", "assay_type": "functional"}, "[14]": {"assay": "Cell cycle arrest in human Kelly cells assessed as subG1 phase accumulation at 1 uM after 24 hrs by propidium iodide staining based flow cytometry relative to DMSO control", "assay_type": "functional"}, "[15]": {"assay": "Cell cycle arrest in human Kelly cells assessed as G2/M phase accumulation at 1 uM after 24 hrs by propidium iodide staining based flow cytometry (reference value: 18 +/- 1.28%)", "assay_type": "functional"}, "[16]": {"assay": "Cell cycle arrest in human LAN1 cells assessed as G1 phase accumulation at 1 uM after 24 hrs by propidium iodide staining based flow cytometry (reference value: 60.3 +/- 1.82%)", "assay_type": "functional"}, "[17]": {"assay": "Cell cycle arrest in human LAN1 cells assessed as G2/M phase accumulation at 1 uM after 24 hrs by propidium iodide staining based flow cytometry (reference value: 26.2 +/- 1.92%)", "assay_type": "functional"}, "[18]": {"assay": "Cell cycle arrest in human PC3 cells assessed as G1 phase accumulation at 1 uM after 24 hrs by propidium iodide staining based flow cytometry (reference value: 67 +/- 1.47%)", "assay_type": "functional", "settings": "PC-3"}, "[19]": {"assay": "Cell cycle arrest in human PC3 cells assessed as S phase accumulation at 1 uM after 24 hrs by propidium iodide staining based flow cytometry (reference value: 6.2 +/- 0.94%)", "assay_type": "functional", "settings": "PC-3"}, "[20]": {"assay": "Cell cycle arrest in human PC3 cells assessed as G2/M phase accumulation at 1 uM after 24 hrs by propidium iodide staining based flow cytometry (reference value: 26.8 +/- 1.69%)", "assay_type": "functional", "settings": "PC-3"}, "[21]": {"assay": "Cell cycle arrest in human NB-1 cells assessed as G2/M phase accumulation at 1 uM after 48 hrs by propidium iodide staining based flow cytometry (reference value: 12.4%)", "settings": "nb1, 48 h"}, "[22]": {"assay": "Cell cycle arrest in human NB-1 cells assessed as S phase accumulation at 1 uM after 72 hrs by propidium iodide staining based flow cytometry (reference value: 2.5%)", "settings": "nb1, 72 h"}, "[23]": {"assay": "Cell cycle arrest in human NB1 hTERT cells assessed as G2/M phase accumulation at 1 uM after 24 hrs by propidium iodide staining based flow cytometry (reference value: 35.7%)", "assay_type": "functional"}, "[24]": {"assay": "Cell cycle arrest in human NB1 hTERT cells assessed as S phase accumulation at 1 uM after 48 hrs by propidium iodide staining based flow cytometry (reference value: 10.3%)", "assay_type": "functional"}, "[25]": {"assay": "Cell cycle arrest in human NB1 hTERT cells assessed as G2/M phase accumulation at 1 uM after 48 hrs by propidium iodide staining based flow cytometry (reference value: 27.2%)", "assay_type": "functional"}, "MCF7": {"test_system": "MCF7", "assay": "Disruption of beta-tubulin network in human MCF7 cells assessed as induction of micronucleated cells at 1 uM after 24 hrs by DAPI staining based immunofluorescence microscopic analysis", "assay_type": "cell-based", "procedure,_shortened": "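Cells seeded on glass coverslips (1 x 10^5/well), treated 24 h, fixed in 4% paraformaldehyde 15 min, permeabilized with 0.5% Triton X-100, blocked in 5% BSA/PBS, stained overnight at 4 °C with anti-β-tubulin (1:200) then fluorescent secondary antibody; nuclei counterstained with DAPI; microtubule organization and nuclear morphology examined by fluorescence microscopy.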"}, "HeLa [26]": {"test_system": "HeLa", "assay": "Induction of apoptosis in human HeLa cells assessed as late apoptotic cells at 5 uM after 48 hrs by Annexin-V FITC/propidium iodide staining based flow cytometry (reference value: 4.9%)", "assay_type": "functional"}, "HeLa [27]": {"test_system": "HeLa", "assay": "Induction of apoptosis in human HeLa cells assessed as necrotic cells at 5 uM after 48 hrs by Annexin-V FITC/propidium iodide staining based flow cytometry (reference value: 2.3%)", "assay_type": "functional"}, "A549": {"test_system": "A549", "assay": "Induction of apoptosis in human A549 cells assessed as live cells at 5 uM after 72 hrs by Annexin-V FITC/propidium iodide staining based flow cytometry (reference value: 91.9%)", "assay_type": "functional"}, "[28]": {"assay": "Induction of apoptosis in human NB-1 cells assessed as live cells at 5 uM after 72 hrs by Annexin-V FITC/propidium iodide staining based flow cytometry (reference value: 93.3%)", "assay_type": "cell-based, NB1", "settings": "read-out: Activity"}, "[29]": {"assay": "Induction of apoptosis in human NB-1 cells assessed as late apoptotic cells at 5 uM after 72 hrs by Annexin-V FITC/propidium iodide staining based flow cytometry (reference value: 3.3%)", "assay_type": "cell-based", "settings": "nb1, 72 h"}, "[30]": {"assay": "Antiproliferative activity against human IBR3G cells after 72 hrs by XTT assay", "assay_type": "cell-based", "procedure,_shortened": "as §1"}}, "note": "The source made the active and inactive calls. No cut-off for these calls is given here."}
{"smiles": "Cc1[nH]c2c(c1-c1nnc(-c3ccccc3)o1)Cc1ccccc1-2", "values": [{"measurement": "IC50", "setting": "[1]", "result": 1700, "unit": "nM"}, {"measurement": "IC50", "setting": "[2]", "result": 670, "unit": "nM"}, {"measurement": "IC50", "setting": "[3]", "result": 190, "unit": "nM"}, {"measurement": "inhibition at 0.03 µM", "setting": "[4]", "result": "≤ 50", "unit": "%"}, {"measurement": "Activity", "setting": "[5]", "result": 32.5, "unit": "%"}, {"measurement": "Activity", "setting": "[6]", "result": 45.3, "unit": "%"}, {"measurement": "Activity", "setting": "[7]", "result": 79.9, "unit": "%"}, {"measurement": "Activity", "setting": "[8]", "result": 7.6, "unit": "%"}, {"measurement": "Activity", "setting": "[9]", "result": 9.7, "unit": "%"}, {"measurement": "Activity", "setting": "[10]", "result": 43.9, "unit": "%"}, {"measurement": "Activity", "setting": "[11]", "result": 6.3, "unit": "%"}, {"measurement": "Activity", "setting": "[12]", "result": 73, "unit": "%"}, {"measurement": "Activity", "setting": "[13]", "result": 65.3, "unit": "%"}, {"measurement": "Activity", "setting": "[14]", "result": 13.4, "unit": "%"}, {"measurement": "Activity", "setting": "[15]", "result": 42.9, "unit": "%"}, {"measurement": "Activity", "setting": "[16]", "result": 11.8, "unit": "%"}, {"measurement": "Activity", "setting": "[17]", "result": 82.6, "unit": "%"}, {"measurement": "Activity", "setting": "[18]", "result": 23.3, "unit": "%"}, {"measurement": "Activity", "setting": "[19]", "result": 4.7, "unit": "%"}, {"measurement": "Activity", "setting": "[20]", "result": 72, "unit": "%"}, {"measurement": "Activity", "setting": "[21]", "result": 15, "unit": "%"}, {"measurement": "Activity", "setting": "[22]", "result": 4.3, "unit": "%"}, {"measurement": "Activity", "setting": "[23]", "result": 28.9, "unit": "%"}, {"measurement": "Activity", "setting": "[24]", "result": 10.9, "unit": "%"}, {"measurement": "Activity", "setting": "[25]", "result": 23.1, "unit": "%"}, {"measurement": "Activity", "setting": "MCF7", "result": "Active"}, {"measurement": "Activity", "setting": "HeLa [26]", "result": 85.1, "unit": "%"}, {"measurement": "Activity", "setting": "HeLa [27]", "result": 4.3, "unit": "%"}, {"measurement": "Activity", "setting": "A549", "result": 42.7, "unit": "%"}, {"measurement": "viability at 72 h, 5 µM", "setting": "[28]", "result": 86.6, "unit": "%"}, {"measurement": "Activity", "setting": "[29]", "result": 8.3, "unit": "%"}, {"measurement": "IC50", "setting": "[30]", "result": 770, "unit": "nM"}]}
